The nature of data set [1]: Oral bioavailability. Type of data set: ADME, organism-based. The following applies: rat, in vivo.
For data set [2], the target named is Mitogen-activated protein kinase 14 (Mus musculus, UniProt P47811). The data set can be described thus: Inhibition of murine phosphorylated His-Mitogen-activated protein kinase p38 alpha.
The species named for the next data set is Homo sapiens. The data set can be described thus: Inhibition of LPS/IFN-gamma stimulated TNF-alpha release in human peripheral blood mononuclear cells after 3h of incubation. It counts as functional, cell-based. Put shortly: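 Human PBMCs from healthy volunteers incubated with inhibitor and stimulated with LPS/IFN-γ for 3 h. TNF-α in supernatants measured by ELISA; IC50 derived.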

Data set [3] has as its system Mus musculus. The data set is described as follows: Inhibition of LPS induced TNF-alpha release in mice following p.o. administration. Details: concentration or dose not given beside the values. Type of data set: functional. The essentials: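 LPS (20 mg/kg) given i.v. 1 h after dosing. Blood taken 1 h later; plasma TNF-α by mouse-specific ELISA. Reported as % inhibition or as ED50 (mg/kg p.o.).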

Data set [4] deals with Mus musculus. The data set can be described thus: Dose required to inhibit of LPS (20 mg/kg, injected i.v. 1 hr […] dosing) induced TNF-alpha release in mice upon oral administration. It counts as functional.
The target in data set [5] is RAF proto-oncogene serine/threonine-protein kinase (Homo sapiens, UniProt P04049). The data set is described as follows: Inhibition of human RAF proto-oncogene serine/threonine-protein kinase. Put shortly:
(§1)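 In-house kinase selectivity panel against human kinases; IC50 (µM) determined.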

The subject of data set [6] is Rattus norvegicus. The data set can be described thus: Dose required to inhibit bovine nasalseptum type II collagen induced arthritis in rats after administration on day 13. Type of data set: functional. The following applies: 312 h. The essentials:
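Female WAG×BUF/F1 rats immunized intradermally with bovine nasal septum type II collagen in Freund's incomplete adjuvant; swelling starts ~10 days after immunization. Oral dosing once daily for 10 days, beginning day 13 when swelling was nearly maximal. ED50 (mg/kg p.o.) derived for inhibition of joint swelling.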

Data set [7] deals with Mast/stem cell growth factor receptor Kit (Homo sapiens, UniProt P10721). The data set can be described thus: Inhibition of human c-Kit kinase. The essentials: as §1
The target of data set [8] is Mitogen-activated protein kinase 9 (Homo sapiens, UniProt P45984). The data set is described as follows: Inhibition of human c-Jun N-terminal kinase 2. Put shortly: as §1
Sequence of Mitogen-activated protein kinase 9 (P45984 whole entry): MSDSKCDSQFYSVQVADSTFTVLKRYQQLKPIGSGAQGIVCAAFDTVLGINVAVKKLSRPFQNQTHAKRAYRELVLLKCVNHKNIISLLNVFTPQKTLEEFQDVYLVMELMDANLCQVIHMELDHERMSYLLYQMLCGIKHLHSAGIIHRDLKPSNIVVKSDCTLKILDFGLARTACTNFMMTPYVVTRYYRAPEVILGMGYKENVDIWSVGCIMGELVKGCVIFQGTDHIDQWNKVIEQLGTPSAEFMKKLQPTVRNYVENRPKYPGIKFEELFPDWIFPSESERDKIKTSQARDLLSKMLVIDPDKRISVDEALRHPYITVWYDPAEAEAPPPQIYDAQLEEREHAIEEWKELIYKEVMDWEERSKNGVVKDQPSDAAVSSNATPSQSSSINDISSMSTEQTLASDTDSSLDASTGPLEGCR
The target in data set [9] is Cyclin-dependent kinase 1 (Homo sapiens, UniProt P06493). The data set can be described thus: Inhibition of human cyclin-dependent kinase 1. The essentials: as §1
In a further data set the target is Cytochrome P450 3A4 (Homo sapiens, UniProt P08684). The data set can be described thus: Inhibition of human cytochrome P450 3A4. Type of data set: ADME.
Sequence of Cytochrome P450 3A4 (P08684 whole entry): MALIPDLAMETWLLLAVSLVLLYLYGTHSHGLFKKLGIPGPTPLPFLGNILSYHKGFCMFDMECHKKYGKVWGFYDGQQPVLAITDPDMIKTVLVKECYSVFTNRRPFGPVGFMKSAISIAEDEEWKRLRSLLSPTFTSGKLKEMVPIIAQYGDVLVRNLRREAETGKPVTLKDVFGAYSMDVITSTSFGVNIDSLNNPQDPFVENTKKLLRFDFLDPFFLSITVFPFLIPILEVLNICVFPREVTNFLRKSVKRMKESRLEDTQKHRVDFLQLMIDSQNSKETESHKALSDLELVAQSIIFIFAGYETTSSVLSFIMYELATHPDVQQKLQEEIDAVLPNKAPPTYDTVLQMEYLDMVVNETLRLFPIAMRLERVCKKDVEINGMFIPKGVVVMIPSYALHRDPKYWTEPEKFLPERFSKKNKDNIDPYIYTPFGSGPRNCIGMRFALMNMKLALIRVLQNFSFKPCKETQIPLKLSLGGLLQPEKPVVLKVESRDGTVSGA
The subject of data set [10] is Rattus norvegicus. The data set can be described thus: Percent swelling of joints in rats immunized with Mycobacterium tuberculosis was determined on day 20 after 25 mg/kg peroral administration. Type of data set: functional. The following applies: route oral. Put shortly:
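Female Wistar rats (adjuvant-induced arthritis) immunized with Mycobacterium tuberculosis on day 0; compounds given orally at 25 mg/kg twice daily (2 × 25 mg/kg p.o. per day) from day 14 to day 20; joint swelling measured on day 20 and expressed as % swelling.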

In another data set the target is Cytochrome P450 2C9 (Homo sapiens, UniProt P11712). The data set is described as follows: Inhibition of human cytochrome P450 2C9. It counts as ADME.
Sequence of Cytochrome P450 2C9 (P11712 whole entry): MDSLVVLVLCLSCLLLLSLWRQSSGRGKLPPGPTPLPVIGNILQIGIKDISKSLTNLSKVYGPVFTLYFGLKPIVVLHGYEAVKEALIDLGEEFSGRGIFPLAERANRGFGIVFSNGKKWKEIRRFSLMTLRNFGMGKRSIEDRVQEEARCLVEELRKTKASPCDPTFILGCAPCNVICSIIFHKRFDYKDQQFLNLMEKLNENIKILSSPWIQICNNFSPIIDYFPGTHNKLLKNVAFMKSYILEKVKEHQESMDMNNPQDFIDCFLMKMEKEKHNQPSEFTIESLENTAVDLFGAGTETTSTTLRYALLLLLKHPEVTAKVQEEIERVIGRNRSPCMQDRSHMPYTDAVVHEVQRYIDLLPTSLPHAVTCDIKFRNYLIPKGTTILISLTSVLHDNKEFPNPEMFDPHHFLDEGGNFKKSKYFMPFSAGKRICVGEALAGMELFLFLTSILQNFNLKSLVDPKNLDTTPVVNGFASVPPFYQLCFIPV
A further data set has as its target T1, Cytochrome P450 1A2 (Homo sapiens, UniProt P05177).
T1 sequence (P05177 whole entry): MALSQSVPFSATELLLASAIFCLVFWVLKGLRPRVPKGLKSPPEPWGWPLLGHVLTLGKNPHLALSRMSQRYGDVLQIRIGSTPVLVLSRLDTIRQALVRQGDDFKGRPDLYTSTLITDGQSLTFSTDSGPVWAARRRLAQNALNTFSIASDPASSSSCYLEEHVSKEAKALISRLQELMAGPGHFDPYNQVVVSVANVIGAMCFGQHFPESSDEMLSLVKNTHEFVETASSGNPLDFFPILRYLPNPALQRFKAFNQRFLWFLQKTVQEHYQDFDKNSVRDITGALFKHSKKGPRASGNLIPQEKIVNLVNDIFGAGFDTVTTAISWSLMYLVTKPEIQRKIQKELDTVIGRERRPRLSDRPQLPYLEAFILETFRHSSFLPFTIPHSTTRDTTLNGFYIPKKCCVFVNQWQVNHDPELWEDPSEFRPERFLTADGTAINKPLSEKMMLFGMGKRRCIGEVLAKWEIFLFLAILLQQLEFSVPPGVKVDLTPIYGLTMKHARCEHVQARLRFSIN
The data set is described as follows: Inhibition of human cytochrome P450 1A2. Type of data set: ADME.

The target in data set [11] is Hepatocyte growth factor receptor (Homo sapiens, UniProt P08581). The data set can be described thus: Inhibition of human Met proto-oncogene tyrosine kinase.
Data set [12] has as its target Proto-oncogene tyrosine-protein kinase Src (Homo sapiens, UniProt P12931). The data set can be described thus: Inhibition of human c-Src. Put shortly:
as §1

The target in data set [13] is Tyrosine-protein kinase ABL1 (Homo sapiens, UniProt P00519). The data set can be described thus: Inhibition of human c-Abl. The essentials: as §1
In the next data set the target is Cytochrome P450 2D6 (Homo sapiens, UniProt P10635). The data set is described as follows: Inhibition of human cytochrome P450 2D6. It counts as ADME.
Sequence of Cytochrome P450 2D6 (P10635 whole entry): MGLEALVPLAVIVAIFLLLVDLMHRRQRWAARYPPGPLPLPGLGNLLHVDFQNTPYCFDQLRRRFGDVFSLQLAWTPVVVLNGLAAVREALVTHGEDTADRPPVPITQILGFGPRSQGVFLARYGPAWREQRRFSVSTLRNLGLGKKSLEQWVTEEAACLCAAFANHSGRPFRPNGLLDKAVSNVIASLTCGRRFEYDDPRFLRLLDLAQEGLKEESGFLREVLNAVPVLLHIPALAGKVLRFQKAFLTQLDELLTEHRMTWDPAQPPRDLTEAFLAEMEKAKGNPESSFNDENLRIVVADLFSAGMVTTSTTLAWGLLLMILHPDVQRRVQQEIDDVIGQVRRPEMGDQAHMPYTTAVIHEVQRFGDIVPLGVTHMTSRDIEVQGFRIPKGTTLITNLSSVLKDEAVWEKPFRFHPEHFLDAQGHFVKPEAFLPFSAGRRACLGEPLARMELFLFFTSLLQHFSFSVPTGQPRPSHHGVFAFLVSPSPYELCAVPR
In data set [14] the target is Mitogen-activated protein kinase 8 (Homo sapiens, UniProt P45983). The data set is described as follows: Inhibition of human c-Jun N-terminal kinase 1. The essentials: as §1
Data set [15] has as its target Vascular endothelial growth factor receptor 2 (Homo sapiens, UniProt P35968). The data set is described as follows: Inhibition of human vascular endothelial growth factor receptor 2. The essentials: as §1
Data set [16] can be described thus: Half life was determined. Type of data set: ADME, organism-based. The following applies: rat, in vivo.
The target in data set [17] is Prostaglandin G/H synthase 1 (Homo sapiens, UniProt P23219). The data set is described as follows: Inhibition of human prostaglandin G/H synthase 1, COX-1.
Sequence of Prostaglandin G/H synthase 1 (P23219 whole entry): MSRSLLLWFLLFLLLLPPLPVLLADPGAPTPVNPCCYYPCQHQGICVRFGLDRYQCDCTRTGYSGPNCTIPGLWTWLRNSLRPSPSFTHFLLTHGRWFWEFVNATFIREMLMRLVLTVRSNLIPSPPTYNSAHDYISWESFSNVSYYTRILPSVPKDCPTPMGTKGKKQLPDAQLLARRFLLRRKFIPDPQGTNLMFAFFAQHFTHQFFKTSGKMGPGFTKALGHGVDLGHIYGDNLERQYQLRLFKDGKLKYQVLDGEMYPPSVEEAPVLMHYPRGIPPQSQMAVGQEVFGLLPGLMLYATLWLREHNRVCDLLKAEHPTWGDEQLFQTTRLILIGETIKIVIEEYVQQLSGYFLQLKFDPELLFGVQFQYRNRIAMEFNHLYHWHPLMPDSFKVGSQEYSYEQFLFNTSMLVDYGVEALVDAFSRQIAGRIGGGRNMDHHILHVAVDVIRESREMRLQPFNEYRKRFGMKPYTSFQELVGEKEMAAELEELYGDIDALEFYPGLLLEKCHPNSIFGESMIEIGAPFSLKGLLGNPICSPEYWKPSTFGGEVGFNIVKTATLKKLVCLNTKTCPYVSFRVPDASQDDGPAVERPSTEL
The target in data set [18] is Insulin-like growth factor 1 receptor (Homo sapiens, UniProt P08069). The data set can be described thus: Inhibition of human insulin-like growth factor I receptor. Put shortly:
as §1

Data set [19] concerns the target T2, Epidermal growth factor receptor (Homo sapiens, UniProt P00533). The data set can be described thus: Inhibition of human epidermal growth factor receptor.
Data set [20] concerns the target T2, Epidermal growth factor receptor. The data set is described as follows: Inhibition of human Epidermal growth factor receptor, HER-1.

Each structure is given as a SMILES string.

Sequence of Mitogen-activated protein kinase 14 (P47811 whole entry): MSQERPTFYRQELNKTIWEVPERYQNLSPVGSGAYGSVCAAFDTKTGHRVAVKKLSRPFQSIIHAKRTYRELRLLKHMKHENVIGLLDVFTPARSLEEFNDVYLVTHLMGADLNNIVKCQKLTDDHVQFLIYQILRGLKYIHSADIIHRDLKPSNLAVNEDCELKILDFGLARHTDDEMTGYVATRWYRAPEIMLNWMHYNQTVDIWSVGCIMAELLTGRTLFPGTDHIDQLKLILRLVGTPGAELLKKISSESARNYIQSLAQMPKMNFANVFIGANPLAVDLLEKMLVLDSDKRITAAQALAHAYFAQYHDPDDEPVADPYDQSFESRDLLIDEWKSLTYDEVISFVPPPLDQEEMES
Sequence of Vascular endothelial growth factor receptor 2 (P35968 whole entry): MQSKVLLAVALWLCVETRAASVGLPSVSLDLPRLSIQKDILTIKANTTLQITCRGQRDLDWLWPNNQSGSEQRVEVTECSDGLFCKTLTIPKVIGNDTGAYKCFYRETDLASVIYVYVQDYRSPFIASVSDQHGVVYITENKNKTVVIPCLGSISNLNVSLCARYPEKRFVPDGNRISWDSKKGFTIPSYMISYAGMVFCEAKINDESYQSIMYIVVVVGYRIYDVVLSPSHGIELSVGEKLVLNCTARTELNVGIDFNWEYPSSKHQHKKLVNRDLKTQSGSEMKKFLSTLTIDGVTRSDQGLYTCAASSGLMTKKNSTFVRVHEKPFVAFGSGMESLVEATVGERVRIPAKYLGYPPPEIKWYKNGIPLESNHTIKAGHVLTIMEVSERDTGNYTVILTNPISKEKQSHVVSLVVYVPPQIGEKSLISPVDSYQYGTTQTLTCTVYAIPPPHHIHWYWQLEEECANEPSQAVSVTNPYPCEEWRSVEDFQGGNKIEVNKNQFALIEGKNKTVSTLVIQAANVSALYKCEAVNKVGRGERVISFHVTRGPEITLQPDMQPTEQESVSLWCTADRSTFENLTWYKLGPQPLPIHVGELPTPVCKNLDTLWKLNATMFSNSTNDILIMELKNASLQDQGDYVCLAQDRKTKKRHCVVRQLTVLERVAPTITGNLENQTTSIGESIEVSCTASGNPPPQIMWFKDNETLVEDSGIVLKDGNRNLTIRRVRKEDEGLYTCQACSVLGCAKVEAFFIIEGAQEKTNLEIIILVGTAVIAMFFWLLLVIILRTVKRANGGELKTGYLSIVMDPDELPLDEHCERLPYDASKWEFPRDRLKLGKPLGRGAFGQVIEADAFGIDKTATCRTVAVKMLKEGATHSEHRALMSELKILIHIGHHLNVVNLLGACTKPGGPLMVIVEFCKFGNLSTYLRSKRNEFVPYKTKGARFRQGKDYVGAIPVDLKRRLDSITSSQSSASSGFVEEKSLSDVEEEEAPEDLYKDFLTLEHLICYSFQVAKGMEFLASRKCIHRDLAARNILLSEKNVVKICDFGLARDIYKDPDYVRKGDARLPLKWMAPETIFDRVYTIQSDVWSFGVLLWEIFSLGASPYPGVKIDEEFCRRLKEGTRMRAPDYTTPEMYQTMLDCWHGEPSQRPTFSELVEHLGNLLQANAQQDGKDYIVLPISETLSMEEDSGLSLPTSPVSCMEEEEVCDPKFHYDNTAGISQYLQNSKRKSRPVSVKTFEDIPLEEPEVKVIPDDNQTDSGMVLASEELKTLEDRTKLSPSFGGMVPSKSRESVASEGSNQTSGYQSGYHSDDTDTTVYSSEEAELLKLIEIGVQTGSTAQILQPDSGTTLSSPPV
Sequence of Proto-oncogene tyrosine-protein kinase Src (P12931 2-536 limits assumed): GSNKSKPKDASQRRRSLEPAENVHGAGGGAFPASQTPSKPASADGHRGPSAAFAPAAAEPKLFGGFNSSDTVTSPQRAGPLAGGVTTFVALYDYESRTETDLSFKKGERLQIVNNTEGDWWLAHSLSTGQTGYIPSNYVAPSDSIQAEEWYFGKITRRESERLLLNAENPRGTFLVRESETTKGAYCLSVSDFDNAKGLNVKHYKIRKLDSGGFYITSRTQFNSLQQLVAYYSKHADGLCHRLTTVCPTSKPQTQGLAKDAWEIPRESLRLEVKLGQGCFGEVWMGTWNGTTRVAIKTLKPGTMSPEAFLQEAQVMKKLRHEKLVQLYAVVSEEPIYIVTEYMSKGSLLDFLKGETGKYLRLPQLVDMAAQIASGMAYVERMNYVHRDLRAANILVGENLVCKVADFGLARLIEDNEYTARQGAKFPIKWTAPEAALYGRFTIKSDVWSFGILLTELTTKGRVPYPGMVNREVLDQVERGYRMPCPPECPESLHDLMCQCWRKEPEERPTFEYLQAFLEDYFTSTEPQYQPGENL

As for `C[C@H](Nc1nccc(-c2[nH]c(C3(O)CCN(C)CC3)nc2-c2ccc(F)cc2)n1)c1ccccc1`, the bioavailability – broadly, dose-corrected exposure relative to a reference, in per cent – in [1] worked out at 10%. Also, the figures for the IC50 (in data set [2]; in the data set listed under Homo sapiens) were 2 nM and 0.1 nM, respectively. The Inhibition (in general, the relative decrease from the control value, in per cent) in the data set with Mus musculus [3] was determined as 83%.
As for `C[C@H](Nc1nccc(-c2oc(C3(O)CCN(C)CC3)nc2-c2ccc(F)cc2)n1)c1ccccc1`, the figures for the IC50 (in data set [2]; in the data set listed under Homo sapiens) were 11 nM and 8 nM, respectively. The compound further came in with an Inhibition in the data set with Mus musculus [3] of 19%.
For `CN1CCC(O)(c2nc(-c3ccc(F)cc3)c(-c3ccncc3)o2)CC1`, the IC50 (usually the concentration at which inhibition is half-maximal) in the data set listed under Homo sapiens was 180 nM.
On to `C[C@H](Nc1cc(-c2sc(C3(O)CCN(C)CC3)nc2-c2ccc(F)cc2)ccn1)c1ccccc1`, for which the IC50 worked out at 5 nM in data set [2] and 1 nM in the data set listed under Homo sapiens. Moreover, in the data set with Mus musculus [3], the Inhibition was 94%.
In [2], `C[C@H](Nc1nccc(-n2cc(C3(O)CCN(C)CC3)nc2-c2ccc(F)cc2)n1)c1ccccc1` came in with an IC50 of 4 nM. The compound further showed an Inhibition with Mus musculus [3] of 94%.
Consider `CN1CCN(c2ccc3c(n2)nc(-c2ccc(F)cc2)n3-c2ccnc(NC3CCCC3)n2)CC1`, for which, in data set [1], the bioavailability was 72.8%. Further, the ED50 (in general, the midpoint of the dose-response relation) in the data set with Mus musculus [4] came to 1.41 mg/kg; with Rattus norvegicus [6] it was 4.22 mg/kg. In addition, the IC50 in [5] is > 10000 nM; in data set [7], > 10000 nM; in [8], 47 nM; in data set [9] it was > 10000 nM; on Cytochrome P450 3A4, > 2000 nM; on Cytochrome P450 2C9 it was > 2000 nM. The IC50 was > 2000 nM on Cytochrome P450 1A2; > 10000 nM in data set [11]; > 10000 nM in data set [12]; > 10000 nM in [13]; > 2000 nM against Cytochrome P450 2D6; 15 nM in data set [2]. The IC50 in data set [14] is 1500 nM; in data set [15], > 10000 nM; in data set [17] it was > 80000 nM; in the data set filed under Homo sapiens it was 1 nM; in data set [18], > 10000 nM. The Swelling in the data set on Rattus norvegicus [10] stood at 55%. The half-life (in general, the time needed for the level to fall by half in the phase considered) in data set [16] was 4.1 h. In addition, the Inhibition in the data set with Mus musculus [3] was found to be 94%.
In turn, `CN1CCC(O)(c2nc(-c3ccc(F)cc3)c(-c3ccncc3)[nH]2)CC1` returned an IC50 in the data set filed under Homo sapiens of 15 nM.
As to `C[C@H](Nc1cc(-c2sc(C3CCN(C)CC3)nc2-c2ccc(F)cc2)ccn1)c1ccccc1`, the bioavailability in data set [1] is 20.3%. The ED50 was 2.06 mg/kg in the data set on Mus musculus [4] and 7 mg/kg in the data set on Rattus norvegicus [6]. Also, the IC50 was 2100 nM in data set [5]; 700 nM in [19]; > 10000 nM in data set [7]; 261 nM in data set [8]; > 10000 nM in data set [9]; > 2000 nM against Cytochrome P450 3A4. Besides, the IC50 was > 2000 nM on Cytochrome P450 2C9; > 2000 nM on Cytochrome P450 1A2; > 10000 nM in data set [11]; 8000 nM in [12]; > 10000 nM in data set [13]; > 2000 nM on Cytochrome P450 2D6. In addition, the IC50 in data set [2] is 18 nM; in data set [14] it was 1900 nM; in [15], 1700 nM; in data set [17] it was > 80000 nM; in the data set filed under Homo sapiens, 0.6 nM; in data set [18], > 10000 nM. Besides, in data set [20], the IC50 came out at 1100 nM. The compound further displayed a Swelling in the data set with Rattus norvegicus [10] of 57%. In addition, the half-life in [16] is 12.5 h. In addition, the Inhibition with Mus musculus [3] is 88%.
On to `Fc1ccc(-c2nc(C3CCNCC3)cn2-c2ccnc(NC3CCCCC3)n2)cc1`, for which the IC50 in data set [2] came out at 5 nM; in the data set listed under Homo sapiens, 0.8 nM. In addition, in the data set with Mus musculus [3], the Inhibition worked out at 29%.
Regarding `C[C@H](Nc1cc(-c2oc(C3(O)CCN(C)CC3)nc2-c2ccc(F)cc2)ccn1)c1ccccc1`, the IC50 came to 9 nM in [2] and 3 nM in the data set listed under Homo sapiens. Moreover, the Inhibition in the data set with Mus musculus [3] is 21%.
Take `FC(F)(F)c1cccc(-c2nc(C3CCNCC3)cn2-c2ccnc(NC3CCCCC3)n2)c1`: the results for the IC50 (in [2]; in the data set filed under Homo sapiens) were 8 nM and 2 nM, respectively. The same compound returned an Inhibition in the data set with Mus musculus [3] of 77%.
Consider `C[C@H](Nc1nccc(-n2c(-c3ccc(F)cc3)nc3nc(N4CCN(C)CC4)ccc32)n1)c1ccccc1`, for which the IC50 in data set [2] came to 6 nM; in the data set filed under Homo sapiens, 1 nM. The Inhibition with Mus musculus [3] was 83%.
With `C[C@H](Nc1cc(-c2[nH]c(C3(O)CCN(C)CC3)nc2-c2ccc(F)cc2)ccn1)c1ccccc1`, the IC50 was 7 nM in data set [2] and 3 nM in the data set filed under Homo sapiens. Moreover, the Inhibition in the data set on Mus musculus [3] was 42%.
The compound `CN1CCC(O)(c2cn(-c3ccnc(NC4CCCC4)n3)c(-c3cccc(C(F)(F)F)c3)n2)CC1` yielded a bioavailability in data set [1] of 23.2%. Further, the ED50 in the data set on Mus musculus [4] worked out at 1.07 mg/kg; in the data set on Rattus norvegicus [6], 9.51 mg/kg. Further, the IC50 is > 10000 nM in data set [7]; 4660 nM in [8]; > 10000 nM in [9]; > 2000 nM at Cytochrome P450 3A4; > 2000 nM on Cytochrome P450 2C9; > 2000 nM against Cytochrome P450 1A2. The IC50 in data set [12] is > 10000 nM; in data set [13], > 10000 nM; against Cytochrome P450 2D6, > 2000 nM; in [2], 29 nM; in data set [14] it was > 10000 nM; in data set [15], > 10000 nM. Also, the 50% inhibitory concentration (IC50) in data set [17] is > 80000 nM; in the data set filed under Homo sapiens, 1 nM; in data set [18] it was > 10000 nM. Also, the Swelling in the data set on Rattus norvegicus [10] is recorded as 58%. In [16], this compound showed a half-life of 3.5 h. For the same compound, the Inhibition with Mus musculus [3] is 94%.
In the case of `CN1CCC(O)(c2nc(-c3ccc(F)cc3)c(-c3ccncc3)s2)CC1`, the IC50 in the data set filed under Homo sapiens was determined as 145 nM.

These data come from ChEMBL document CHEMBL1147483, “Novel p38 inhibitors with potent oral efficacy in several models of rheumatoid arthritis” (Bioorg Med Chem Lett, 2004).
